# Experimental data pooled from the literature.
# Protocols differ between the studies behind these lines.
# DRD4: D(4) dopamine receptor (DRD4, Homo sapiens, UniProt P21917)
# HTR5A: 5-hydroxytryptamine receptor 5A (HTR5A, Homo sapiens, UniProt P47898)
# PI4KA: Phosphatidylinositol 4-kinase alpha (PI4KA, Homo sapiens, UniProt P42356)
# ABHD6: Monoacylglycerol lipase ABHD6 (ABHD6, Homo sapiens, UniProt Q9BV23)
Compound,target,effect on,mode,technique,tested at,notes,inhibition [%]
CCCNc1nc2ccccc2n1Cc1ccc(Cl)cc1,DRD4,ligand displacement,,,10 µM,,2.14
O=C(Nc1ccc(S(=O)(=O)N2CCC(Cl)CC2)cc1)c1ccc([N+](=O)[O-])o1,DRD4,ligand displacement,,radioligand,10 µM,,1
CCN1CC(c2ccccc2)c2cc(OC)c(OC)c3c2C1Cc1cc2c(cc1-3)OCO2 (stereo not drawn),HTR5A,ligand displacement,,radioligand,10 µM,,-12.1
O=C(CSc1nc2nccnc2c(=O)n1CCc1ccccc1)Nc1nccs1,PI4KA,enzyme activity,inhibitor,,10 µM,,-5
O=C(Oc1nsnc1N1CCN(c2ccccc2)CC1)N1CCCCC1,ABHD6,enzyme activity,inhibitor,fluorescence,1 µM,lysate,40
Cn1cnc(Br)c1C1=CN(c2ncnc3[nH]cnc23)CCS1,"Mitogen-activated protein kinase kinase kinase 19 (MAP3K19, Homo sapiens, UniProt Q56UN5)",enzyme activity,inhibitor,radiometric,50 nM,,29.5
CCN(CC)c1ccc(C2Nc3ccc(C(=O)c4ccccc4)cc3NC3=C2C(=O)CC(C)(C)C3)cc1 (stereo not drawn),HTR5A,ligand displacement,,radioligand,10 µM,,85
N#Cc1cc(Cn2c(N3CCCC3)nc3ccccc32)ccc1F,DRD4,ligand displacement,,,10 µM,,-0.93
CS(=O)(=O)Nc1cccc(-c2csc(NC(=O)CSc3nc4nccnc4c(=O)n3CCc3ccccc3)n2)c1,PI4KA,enzyme activity,inhibitor,,10 µM,,5
O=C1N=C(N2CCCCN2)S/C1=C\c1ccc(F)cc1O,"Neurotensin receptor type 1 (NTSR1, Homo sapiens, UniProt P30989)",ligand displacement,,radioligand,10 µM,,< 10
CC(C)CCn1c(SCC(=O)Nc2ccccc2C(F)(F)F)nc2nccnc2c1=O,PI4KA,enzyme activity,inhibitor,,10 µM,,< 20
O=C(Oc1nsnc1N1CCC(Cc2ccccc2)CC1)N1CCCCC1,ABHD6,enzyme activity,inhibitor,fluorescence,1 µM,lysate,15
